The values that follow come from ChEMBL document CHEMBL5375998, “New Genetically Engineered Derivatives of Antibacterial Darobactins Underpin Their Potential for Antibiotic Development” (J Med Chem, 2023).

≈ marks a conversion by molar mass, not a printed value.

Test [1] can be described thus: Binding affinity to Escherichia coli N-terminal 6 his tagged BamA barrel domain (421 to 810 residues) assessed as dissociation constant measured after 15 mins by microscale thermophoresis analysis. The method in brief:
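Microscale thermophoresis with E. coli BamA at 50 nM in 50 mM HEPES pH 7.6, 5 mM MgCl2, 0.05% Tween. Ligand stock was in water and diluted in HEPES buffer. It was tested from the highest soluble concentration, mostly 2 mM, in 1:1 serial dilution over 16 samples. A labeling/fluorescence pretest was run for each sample.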

In test [2] the test system is Acinetobacter baumannii. Put plainly: Antibacterial activity against Acinetobacter baumannii DSM-30007 assessed as reduction in bacterial growth measured after 24 hrs. In kind it is functional.
In test [3] the test system is Pseudomonas aeruginosa. The experiment in a line: Antibacterial activity against multidrug resistant Pseudomonas aeruginosa 83979 clinical isolate assessed as reduction in bacterial growth measured after 24 hrs. Type of test: functional.
Test [4] has as its system Pseudomonas aeruginosa. Put plainly: Antibacterial activity against Pseudomonas aeruginosa PA14 DSM 19882 assessed as reduction in bacterial growth measured after 24 hrs. Particulars: PA14 DSM 19882, 24 h.
The subject of test [5] is Pseudomonas aeruginosa. The experiment in a line: Antibacterial activity against multidrug resistant Pseudomonas aeruginosa 84389 clinical isolate assessed as reduction in bacterial growth measured after 24 hrs. In kind it is functional.
In test [6] the test system is Acinetobacter baumannii. Put plainly: Antibacterial activity against Acinetobacter baumannii ATCC 17978 assessed as reduction in bacterial growth measured after 24 hrs. In kind it is functional.
Test [7] has as its system Acinetobacter baumannii. Put plainly: Antibacterial activity against Acinetobacter baumannii NCTC 13301 assessed as reduction in bacterial growth measured after 24 hrs. Type of test: functional.

A word on the Kd: it is a measure of binding affinity in units of concentration. A word on the MIC: it is the lowest concentration that inhibits growth of the organism.

For `C[C@@H](O)[C@@H]1NC(=O)[C@H]2NC(=O)[C@H](CC(N)=O)NC(=O)[C@@H](N)Cc3c[nH]c4c(cccc34)O[C@@H]2c2c[nH]c3cc(ccc23)[C@H](CCCN)[C@@H](C(=O)N[C@@H](CCC(N)=O)C(=O)N[C@@H](Cc2c[nH]c3ccccc23)C(=O)O)NC1=O`, the Kd in test [1] is 2.2 µM.
Take `N=C(N)NCCC[C@H](NC(=O)[C@H]1NC(=O)[C@H](CO)NC(=O)[C@H]2NC(=O)[C@H](CCC(N)=O)NC(=O)[C@@H](N)Cc3c[nH]c4c(cccc34)O[C@@H]2c2c[nH]c3cc(ccc23)[C@@H]1CCCN)C(=O)N[C@@H](Cc1c[nH]c2ccccc12)C(=O)O`: the minimal inhibitory concentration (MIC) in the test on Acinetobacter baumannii [2] was determined as 2 µg/mL (≈ 1.84 µM); in the test with Pseudomonas aeruginosa [3], 8 µg/mL (≈ 7.35 µM); in the test on Pseudomonas aeruginosa [4] it was 16 µg/mL (≈ 14.7 µM); in the test on Pseudomonas aeruginosa [5] it was 16 µg/mL (≈ 14.7 µM); in the test with Acinetobacter baumannii [6] it was 16 µg/mL (≈ 14.7 µM); with Acinetobacter baumannii [7] it was 8 µg/mL (≈ 7.35 µM).
As to `C[C@@H](O)[C@@H]1NC(=O)[C@H]2NC(=O)[C@H](CC(=O)O)NC(=O)[C@@H](N)Cc3c[nH]c4c(cccc34)O[C@@H]2c2c[nH]c3cc(ccc23)[C@H](CCCN)[C@@H](C(=O)N[C@@H](CCCNC(=N)N)C(=O)N[C@@H](Cc2c[nH]c3ccccc23)C(=O)O)NC1=O`, in test [1], the Kd was 22.6 µM.
